Assay results collected from several papers.
Compare with care: the assays were run in different laboratories.
Cell line: A549
Read-out: cell growth or viability

CCN(CC)CCNC(=O)c1c(C)[nH]c(/C=C2\C(=O)Nc3ccc(F)cc32)c1C  inhibition (30 µM): 85.7%
CN1C(=O)/C(=N\NC(=O)c2cc3ccccc3[nH]2)c2cc(Br)ccc21  inhibition (30 µM): 97.4%
COc1ccc(/C=C2\SC(=S)N(CC(=O)Nc3ccccc3)C2=O)cc1  inhibition (MTT; 10 µM): 23%
COc1cc(CNC(=O)CCCC/C=C/C(C)C)ccc1O  inhibition (SRB; 10 µM): 0%
Cn1c(=O)c(NN=C2C(=O)Nc3ccc(Br)cc32)nc2ccccc21  inhibition (30 µM): 84.9%
O=C(N/N=C1\C(=O)N(c2ccccc2)c2ccccc21)c1cc2ccccc2[nH]1  inhibition (30 µM): 98.5%
O=C(CN1C(=O)/C(=C/c2cccc(Br)c2)SC1=S)Nc1ccccc1  inhibition (MTT; 10 µM): 25.8%
CN1C(=O)/C(=N\NC(=O)c2cc3ccccc3[nH]2)c2cc(Cl)ccc21  inhibition (30 µM): 95.8%
COc1cccc(NC(=O)CN2C(=O)/C(=C/c3ccc(F)cc3)SC2=S)c1  inhibition (MTT; 10 µM): 22.3%
COc1ccc(-c2nc(NN=C3C(=O)Nc4ccc(Br)cc43)c3ccccc3n2)cc1OC  inhibition (10 µM): 77.1%
O=C1Nc2ccc(Br)cc2/C1=N/NC(=O)c1cc2ccccc2[nH]1  inhibition (30 µM): 77%
Cn1c(=O)c(NN=C2C(=O)Nc3ccccc32)nc2ccccc21  inhibition (30 µM): 95.2%
CN1C(=O)/C(=N\NC(=O)c2cc3ccccc3[nH]2)c2cc(F)ccc21  inhibition (30 µM): 90.3%
Cc1ccc2c(c1)C(=NNc1nnc(Cc3ccccc3)c3ccccc13)C(=O)N2  inhibition (30 µM): 85%
O=C(CN1C(=O)/C(=C/c2ccc(Cl)cc2)SC1=S)Nc1ccccc1  inhibition (MTT; 10 µM): 36.7%
COc1cc2ncnc(NN=C3C(=O)Nc4ccccc43)c2cc1OC  inhibition (30 µM): 32.9%
COc1ccccc1/C=C1\SC(=S)N(CC(=O)Nc2ccccc2)C1=O  inhibition (MTT; 10 µM): 38.3%
O=C1Nc2ccccc2/C1=N/NC(=O)c1cc2ccccc2[nH]1  inhibition (30 µM): 90.9%
O=C(CN1C(=O)/C(=C/c2ccc([N+](=O)[O-])cc2)SC1=S)Nc1ccccc1  inhibition (MTT; 10 µM): 24.4%
Cc1ccc2c(c1)C(=NNc1nc3ccccc3n(C)c1=O)C(=O)N2  inhibition (30 µM): 68.8%
